In ChEMBL document CHEMBL4619800, “β-Hydroxy- and β-Aminophosphonate Acyclonucleosides as Potent Inhibitors of Plasmodium falciparum Growth” (J Med Chem, 2020):
Calls of active or inactive are those of the source. The calls are words filed in the database; no cut-off is given here.

How the values were obtained:
[1] = Selectivity index, ratio of IC50 for human K562 cells to IC50 for antiplasmodial activity against Plasmodium falciparum 3D7 infected in erythrocytes; assay type: toxicity, cell-based; conditions: K562 cells versus Plasmodium falciparum 3D7 in erythrocytes, read-out: Ratio IC50
Plasmodium falciparum [2] = assay: Antiplasmodial activity against Plasmodium falciparum 3D7 infected in erythrocytes assessed as reduction in [3H]hypoxanthine incorporation preincubated for 48 hrs followed by [3H]hypoxanthine addition and measured after 18 hrs by topcount scintillation counting analysis; assay type: functional, organism-based
Procedure, shortened: (§1)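 Modified Desjardins test. Infected erythrocytes at 1.5% final hematocrit and 0.6% parasitemia, in HEPES-buffered RPMI 1640 with 10% AB human serum and a range of compound concentrations, for 48 h. Then [³H]hypoxanthine (0.5 μCi/well) added for 18 h. Freeze-thaw lysis, filter harvest, scintillation counting, uninfected-erythrocyte background subtracted. IC50 from sigmoidal variable-slope regression. Mean of ≥3 independent experiments in duplicate.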

[3] = Toxicity in human K562 cells assessed as effect on cell growth measured after 24 hrs by [3H]thymidine incorporation based assay
Procedure, shortened: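 K562 cells seeded at 8000 per well in RPMI 1640 with 10% FCS. Incubated 24 h at 37 °C, 5% CO₂ with a range of compound concentrations. Then 0.5 μCi [³H]thymidine added for 6 h. Freeze-thaw, harvest of macromolecules and scintillation counting, with medium-only background subtracted.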

Plasmodium berghei [4] = assay: Antiplasmodial activity against Plasmodium berghei ANKA infected in ip dosed Swiss NMRI mouse assessed as reduction in parasitemia administered once daily for 4 days measured 24 hrs post-last dose by Giemsa-staining based assay; assay type: functional
Procedure, shortened: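 Female Swiss NMRI mice infected on day 0 by IV injection of 10⁷ P. berghei ANKA-infected erythrocytes. Dosed ip once daily for 4 days from day 1, 3 mice per group. Test doses 0–30 mg/kg in 0.9% NaCl; artesunate 0–27 mg/kg in DMSO. Controls received vehicle. Parasitemia counted on day 5 from Giemsa-stained smears, and ED50 taken as the dose giving 50% parasitemia reduction.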

Plasmodium falciparum [5] = assay: Antiplasmodial activity against chloroquine-resistant Plasmodium falciparum W2 infected in erythrocytes assessed as reduction in [3H]hypoxanthine incorporation preincubated for 48 hrs followed by [3H]hypoxanthine addition and measured after 18 hrs by topcount scintillation counting analysis; assay type: functional, organism-based; procedure, shortened: as §1
Plasmodium falciparum [6] = assay: Antiplasmodial activity against chloroquine-resistant Plasmodium falciparum FcM29 infected in erythrocytes assessed as reduction in [3H]hypoxanthine incorporation preincubated for 48 hrs followed by [3H]hypoxanthine addition and measured after 18 hrs by topcount scintillation counting analysis; assay type: functional, organism-based; procedure, shortened: as §1
Plasmodium falciparum [7] = assay: Antiplasmodial activity against synchronized ring stage Plasmodium falciparum 3D7 infected in erythrocytes assessed as effect on parasite development by measuring ring stage parasitemia at 2 uM supplemented with fresh medium containing compound every 24 hrs measured at 48 hrs by Giemsa/Diff-quick staining based fluorescence microscopic analysis (reference value: 9.9%); assay type: functional
Procedure, shortened: (§2)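 Tightly synchronized ring-stage culture at 2.5% hematocrit and 1–2% parasitemia, treated or not with 2 μM for 69 h, with drug-containing medium renewed every 24 h. Thin smears taken every 6 h, methanol-fixed and stained with Diff-Quick (pH 7.2). Parasitemia scored by parasite stage, and morphology examined.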

Plasmodium falciparum [8] = assay: Antiplasmodial activity against synchronized ring stage Plasmodium falciparum 3D7 infected in erythrocytes assessed as effect on parasite development by measuring late schizont stage parasitemia at 2 uM supplemented with fresh medium containing compound every 24 hrs measured at 48 hrs by Giemsa/Diff-quick staining based fluorescence microscopic analysis (reference value: 0.4%); assay type: functional; procedure, shortened: as §2
Plasmodium berghei [9] = assay: Antiplasmodial activity against Plasmodium berghei ANKA infected in Swiss NMRI mouse assessed as parasitemia at 30 mg/kg, ip administered once daily for 4 days measured on day 11 by Giemsa-staining based assay relative to control; assay type: functional
Procedure, shortened: (§3)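 Female Swiss NMRI mice infected on day 0 by IV caudal-vein injection of 10⁷ P. berghei ANKA-infected erythrocytes (clone 2.34). Compound given ip in 0.9% NaCl, 100 μL per mouse, 3 mice per group. Either one daily dose for 4 consecutive days from day 1, or a single dose on day 1. Parasitemia counted on Giemsa-stained thin smears and followed for 30 days. Controls received vehicle only.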

Plasmodium falciparum [10] = assay: Antiplasmodial activity against synchronized ring stage Plasmodium falciparum 3D7 infected in erythrocytes assessed as effect on parasite development by measuring ring stage parasitemia at 2 uM supplemented with fresh medium containing compound every 24 hrs measured at 69 hrs by Giemsa/Diff-quick staining based fluorescence microscopic analysis (reference value: 11.1%); assay type: functional; procedure, shortened: as §2
Plasmodium berghei [11] = assay: Antiplasmodial activity against Plasmodium berghei ANKA infected in po dosed Swiss NMRI mouse assessed as reduction in parasitemia administered once daily for 4 days measured 24 hrs post-last dose by Giemsa-staining based assay; assay type: functional
Procedure, shortened: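 Female Swiss NMRI mice infected on day 0 by IV injection of 10⁷ P. berghei ANKA-infected erythrocytes. Oral dosing in water (100 μL, 3 mice per group) at 0, 1, 3, 10 and 30 mg/kg, once daily for 4 days from day 1. Water-only controls. Day-5 parasitemia counted on Giemsa-stained thin smears, and ED50 derived as the dose reducing parasitemia by 50%.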

Plasmodium falciparum [12] = assay: Antiplasmodial activity against segmented schizont stage Plasmodium falciparum 3D7 infected in erythrocytes assessed as effect on merozoite DNA content at 2 uM supplemented with fresh medium containing compound every 24 hrs measured at 45 hrs by Hoechst staining based immunofluorescence microscopic analysis; assay type: functional, organism-based
Procedure, shortened: (§4)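 Tightly synchronized ring-stage culture at 2.5% hematocrit and 1–2% parasitemia, treated or not with 2 μM; drug-containing medium changed every 24 h. At 45 h (segmented schizonts), smears fixed in 4% formaldehyde/PBS, glycine-quenched, Triton X-100-permeabilized and BSA-blocked. Stained with α-mTIP and α-MSP1 antibodies, then secondaries, with Hoechst labelling nuclei.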

Plasmodium falciparum [13] = assay: Antiplasmodial activity against synchronized ring stage Plasmodium falciparum 3D7 infected in erythrocytes assessed as effect on parasite development by measuring early schizont stage parasitemia at 2 uM supplemented with fresh medium containing compound every 24 hrs measured at 39 hrs by Giemsa/Diff-quick staining based fluorescence microscopic analysis (reference value: 2.1%); assay type: functional; procedure, shortened: as §2
Plasmodium falciparum [14] = assay: Antiplasmodial activity against synchronized ring stage Plasmodium falciparum 3D7 infected in erythrocytes assessed as effect on parasite development by measuring ring stage parasitemia at 2 uM measured after 24 hrs by Giemsa/Diff-quick staining based fluorescence microscopic analysis (reference value: 2.1%); assay type: functional; procedure, shortened: as §2
Plasmodium falciparum [15] = assay: Antiplasmodial activity against synchronized ring stage Plasmodium falciparum 3D7 infected in erythrocytes assessed as effect on parasite development by measuring ring stage parasitemia at 2 uM measured immediately by Giemsa/Diff-quick staining based fluorescence microscopic analysis (reference value: 2.1%); assay type: functional; procedure, shortened: as §2
Plasmodium falciparum [16] = assay: Antiplasmodial activity against segmented schizont stage Plasmodium falciparum 3D7 infected in erythrocytes assessed as effect on merozoite development at 2 uM supplemented with fresh medium containing compound every 24 hrs measured at 45 hrs by Hoechst staining based immunofluorescence microscopic analysis; assay type: functional, organism-based; procedure, shortened: as §4
Plasmodium falciparum [17] = assay: Antiplasmodial activity against synchronized ring stage Plasmodium falciparum 3D7 infected in erythrocytes assessed as effect on parasite development by measuring late schizont stage parasitemia at 2 uM supplemented with fresh medium containing compound every 24 hrs measured at 42 hrs by Giemsa/Diff-quick staining based fluorescence microscopic analysis (reference value: 1.9%); assay type: functional; procedure, shortened: as §2
Plasmodium berghei [18] = assay: Antiplasmodial activity against Plasmodium berghei ANKA infected in Swiss NMRI mouse assessed as reduction in parasitemia at 30 mg/kg, ip administered as single dose by Giemsa-staining based assay relative to control; assay type: functional; design: scale not given: the % may be the effect or the level left; procedure, shortened: as §3
Plasmodium berghei [19] = assay: Antiplasmodial activity against Plasmodium berghei ANKA infected in Swiss NMRI mouse assessed as parasitemia at 30 mg/kg, ip administered once daily for 4 days measured on day 14 by Giemsa-staining based assay relative to control; assay type: functional; procedure, shortened: as §3

Row | SMILES | selectivity ratio [1] | IC50 (Plasmodium falciparum [2]) [µM] | IC50 at 24 h [3] [µM] | also measured
1 | O=c1[nH]c(=O)c2ncn(CC[C@H](O)CP(=O)(O)O)c2[nH]1 | > 1 | 910 | > 1000 | 
2 | Nc1nc(N)c2ncn(CC[C@@H](N)CP(=O)(O)O)c2n1 |  | > 100 | > 1000 | 
3 | Nc1nc(N)c2ncn(CC[C@H](N)CP(=O)(O)O)c2n1 |  | > 100 | > 1000 | 
4 | Nc1nc(O)c2ncn(CC/C=C\P(=O)(O)O)c2n1 |  | > 100 | > 1000 | 
5 | Nc1nc2c(ncn2C[C@@H](O)CP(=O)(O)O)c(=O)[nH]1 |  | > 1000 | > 1000 | 
6 | Nc1nc(O)c2ncn(CC[C@@H](N)CP(=O)(O)O)c2n1 |  | > 100 | > 1000 | 
7 | Nc1ncc2ncn(CC[C@@H](O)CP(=O)(O)O)c2n1 | > 16 | 67 | > 1000 | 
8 | O=c1[nH]c(=O)c2ncn(CC[C@@H](O)CP(=O)(O)O)c2[nH]1 |  | 590 | > 1000 | 
9 | Nc1nc(O)c2ncn(CC[C@H](N)CP(=O)(O)O)c2n1 |  | > 100 | > 1000 | 
10 | C[C@H]1[C@H](OC(=O)CCC(=O)O)O[C@@H]2O[C@@]3(C)CC[C@H]4[C@H](C)CC[C@@H]1[C@@]24OO3 [ARTESUNATE] |  |  |  | ED50 (Plasmodium berghei [4]): 0.1 mg/kg
11 | Nc1nc(F)nc2c1ncn2CC[C@@H](O)CP(=O)(O)O | > 38 | 26.3 | > 1000 | 
12 | Nc1nc2c(ncn2C[C@H](O)CP(=O)(O)O)c(=O)[nH]1 | > 1.7 | 595 | > 1000 | 
13 | Nc1ncnc2c1ncn2C[C@@H](O)CP(=O)(O)O |  | > 1000 | > 1000 | 
14 | CCN(CC)CCCC(C)Nc1ccnc2cc(Cl)ccc12 (stereo not drawn) [CHLOROQUINE] |  |  | 25.3 | 
15 | Nc1nc(N)c2ncn(C[C@@H](O)CP(=O)(O)O)c2n1 | > 2.6 | 327 | > 1000 | 
16 | Nc1nc(N)c2ncn(CC[C@H](O)CP(=O)(O)O)c2n1 |  | > 1000 | > 1000 | 
17 | Nc1nc(N)c2ncn(CC[C@@H](O)CP(=O)(O)O)c2n1 | > 21 | 48 | > 1000 | 
18 | Nc1nc(N)c2ncn(C[C@H](O)CP(=O)(O)O)c2n1 | > 2 | 510 | > 1000 | 
19 | Nc1ncnc2c1ncn2CC[C@H](O)CP(=O)(O)O |  | > 1000 | > 1000 | 
20 | O=c1[nH]cnc2c1ncn2CC[C@H](O)CP(=O)(O)O |  | > 1000 | > 1000 | 
21 | Nc1nc2c(ncn2CC[C@H](O)CP(=O)(O)O)c(=O)[nH]1 | 164 | 6.1 | > 1000 | IC50 (Plasmodium falciparum [5]): 5.6 µM; IC50 (Plasmodium falciparum [6]): 4.5 µM
22 | Nc1ncnc2c1ncn2C[C@H](O)CP(=O)(O)O |  | > 1000 | > 1000 | 
23 | Nc1ncnc2c1ncn2CC[C@@H](O)CP(=O)(O)O |  | > 1000 | > 1000 | 
24 | Nc1nc2c(ncn2CC[C@@H](O)CP(=O)([O-])[O-])c(=O)[nH]1.[Na+].[Na+] | > 1350 | 0.074 | > 1000 | Activity (Plasmodium falciparum [7]): 0.6%; Activity (Plasmodium falciparum [8]): 1.3%; Activity (Plasmodium berghei [9]): 6.9 - 16.7%; Activity (Plasmodium falciparum [10]): 0%; ED50 (Plasmodium berghei [11]): 30 mg/kg; Activity (Plasmodium falciparum [12]): inactive; ED50 (Plasmodium berghei [4]): 0.56 mg/kg; Activity (Plasmodium falciparum [13]): 2.1%; Activity (Plasmodium falciparum [14]): 2.1%; Activity (Plasmodium falciparum [15]): 2.1%; IC50 (Plasmodium falciparum [5]): 0.045 µM; Activity (Plasmodium falciparum [16]): inactive; Activity (Plasmodium falciparum [17]): 1.7%; IC50 (Plasmodium falciparum [6]): 0.03 µM; Activity (Plasmodium berghei [18]): 95%; Activity (Plasmodium berghei [19]): 1.7%
25 | Nc1nc(O)c2ncn(CCCCP(=O)(O)O)c2n1 | > 17 | 74 | > 1000 | 
26 | O=c1[nH]cnc2c1ncn2CC[C@@H](O)CP(=O)(O)O |  | > 1000 | > 1000 | 
